Measurements reported in ChEMBL document CHEMBL1158346, “Synthesis and antioxidant potential of novel synthetic benzophenone analogues” (Eur J Med Chem, 2009).
The source made the active and inactive calls. The rule behind the calls is not given here.

Experiments:
[1] = Antioxidant activity assessed as Fe2+ formation per nmol of compound by FRAP assay; type: functional
In short: (§1)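 FRAP method: working reagent of acetate buffer, TPTZ solution and FeCl₃·6H₂O solution (25:2.5:2.5 by volume), warmed 30 min at 37 °C before addition. Absorbance read after 30 min at 30 s intervals. Trolox as reference antioxidant. Output is the antioxidant ratio, nmol Fe²⁺ per nmol compound, mean ± SD, n = 3.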

[2] = Antioxidant activity assessed as Fe2+ formation per nmol of compound by FRAP assay relative to trolox; type: functional; in short: as §1
[3] = tested on: MCF7; test: Cytotoxicity against human MCF7 cells after 48 hrs by MTT assay; type: functional, cell-based; conditions: MCF7, 48 h
In short: (§2)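 Cells seeded at 1 ×10⁴ per well and allowed 24 h, then exposed 48 or 72 h. Medium replaced with fresh medium containing MTT at 0.5 mg/ml final, 3 h at 37 °C. MCF7 in phenol red-free RPMI-1640 with 10% FBS; hTERT-HME1 in RPMI-1640/mammary epithelial growth medium 90:10. IC₂₀ and IC₅₀ are means of 8 assays ± SD.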

[4] = Cytotoxicity against hTERT-HME1 cells after 72 hrs by MTT assay; type: cell-based, Homo sapiens; conditions: for IC50: Homo sapiens, HME1, 72 h; for IC20 at 72 h: human, hTERT-HME1 cells; in short: as §2
[5] = tested on: MCF7; test: Cytotoxicity against human MCF7 cells after 72 hrs by MTT assay; type: functional, cell-based; conditions: MCF7, 72 h; in short: as §2
[6] = Cytotoxicity against hTERT-HME1 cells after 48 hrs by MTT assay; type: cell-based, Homo sapiens; conditions: for IC50: Homo sapiens, HME1, 48 h; for IC20 at 48 h: human, hTERT-HME1 cells; in short: as §2
[7] = Antioxidant activity in 2',7'-dichlorodihydrofluorescein diacetate-treated hTERT-HME1 cells assessed as reduction of H2O2 production at 100 uM during after 24 hrs by FACS analysis; type: functional, Homo sapiens; parameters: scale not given: the % may be the effect or the level left
In short: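 Mammary cells seeded at 0.75 ×10⁶ per 100-mm dish. Exposed to test agent or Trolox at […] (unit as printed) for 4, 8, 12, 24 and 48 h. Loaded with H₂DCFDA 15 min at 37 °C. Detached plus adherent cells resuspended in PBS; DCF read in FL1 on a FACScan. Output is the ratio of treated to DMSO-control fluorescence, mean ± SD, n = 3.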

O=C(c1ccc(O)c(O)c1)c1ccc2sc(=O)[nH]c2c1
Activity [1]: 6.1 nmol
Ratio [2]: 2
IC20 [3]: 12.1 µM
IC50 [3]: 43.6 µM
IC50 [4]: 116 µM
IC20 at 72 h [4]: 33.8 µM
IC20 [5]: 8.3 µM
IC50 [5]: 28.1 µM
IC50 [6]: 155 µM
IC20 at 48 h [6]: 43.5 µM

Cc1c(C)c2c(c(C)c1O)CCC(C)(C(=O)O)O2 (stereo not given) [TROLOX]
Activity [7]: 20%

O=C(c1ccc(O)cc1)c1ccc2sc(=O)[nH]c2c1
Activity [1]: inactive
IC20 [3]: 44.5 µM
IC50 [3]: 121 µM
IC50 [4]: 111 µM
IC20 at 72 h [4]: 78.4 µM
IC20 [5]: 37.8 µM
IC50 [5]: 95.9 µM
IC50 [6]: 109 µM
IC20 at 48 h [6]: 73.1 µM
